Calls of active or inactive are those of the source. The calls are words filed in the database; no cut-off is given here.
How the values were obtained:
[1] = Antiproliferative activity against human MCF7 cells after 48 hrs by MTT assay; format: functional, cell-based; conditions: for IC50: Homo sapiens, MCF7, 48 h
Procedure, shortened: (§1)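 5000 cells seeded per well in RPMI complete medium; next day medium replaced with medium containing a range of compound concentrations, with a no-drug control and 17-AAG as reference. After 48 h at 37 °C, 5% CO2, MTT (4 mg/mL solution) added for 3 h. Formazan dissolved in DMSO, absorbance read at 540 nm. Triplicate determinations; mean SD from dose-response curves of three independent experiments.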

[2] = Antiproliferative activity against human A549 cells after 48 hrs by MTT assay; format: functional, cell-based; conditions: for IC50: Homo sapiens, A549, 48 h; procedure, shortened: as §1
[3] = Antiproliferative activity against human DU145 cells after 48 hrs by MTT assay; format: functional, cell-based, DU-145; conditions: for IC50: Homo sapiens, DU-145, 48 h; procedure, shortened: as §1
[4] = molecular target: T1, Heat shock protein HSP90 (Homo sapiens) (UniProt P07900+P08238); test: Inhibition of HSP90 in human MCF7 cells assessed as decrease in Her2 protein expression at 50 uM after 24 hrs by Western blot method relative to control; format: cell-based
Procedure, shortened: (§2)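 MCF-7 cells seeded at 10⁶ per 25 cm² flask and treated 24 h with 50 µM compound; DMSO vehicle control, 0.5 μM 17-AAG reference. Lysis in Tris-HCl pH 7.4 buffer with protease/phosphatase inhibitors. 50 µg protein resolved on 10% SDS-PAGE, transferred to PVDF, blocked 2 h in 5% skim milk/TBST at 4 °C. Probed 2 h with rabbit anti-Her-2 and anti-Hsp-70 (1:3000); β-tubulin also blotted.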

[5] = molecular target: T1, Heat shock protein HSP90 (Homo sapiens); test: Inhibition of HSP90 in human MCF7 cells assessed as induction of HSP70 protein expression at 50 uM after 24 hrs by Western blot method relative to control; format: cell-based; procedure, shortened: as §2
[6] = Effect on beta-tubulin protein expression in human MCF7 cells at 50 uM after 24 hrs by Western blot method; format: cell-based; conditions: mcf7, 24 h; procedure, shortened: as §2

inhibition [4] [%] | inhibition [5] | Compound | IC50 [1] [µM] | IC50 [2] [µM] | IC50 [3] [µM] | Activity [6] | Activity [1] [µM] | Activity [2] [µM] | Activity [3] [µM]
> 50 | Active | COc1cc(-c2cc(CO)c3cc4c(cc3n2)OCCO4)cc(OC)c1OC | 4.53 | 46.9 | 64.2 | Non-Toxic | – | – | –
– | – | Cc1ccc(-c2cc(C(=O)O)c3cc4c(cc3n2)OCCO4)cc1 | > 100 | > 100 | > 100 | – | – | – | –
– | – | COc1cc(-c2cc(C(=O)O)c3cc4c(cc3n2)OCCO4)cc(OC)c1OC | > 100 | > 100 | > 100 | – | – | – | –
– | – | O=C(O)c1cc(-c2cccc(O)c2)nc2cc3c(cc12)OCCO3 | > 100 | > 100 | > 100 | – | – | – | –
– | – | COc1ccc(/C=N/c2ccc3c(c2)OCCO3)cc1OC | – | – | – | – | >100 | >100 | >100
> 50 | Active | OCc1cc(-c2ccccc2)nc2cc3c(cc12)OCCO3 | 22.7 | > 100 | 86.1 | Non-Toxic | – | – | –
– | – | O=C(O)c1cc(-c2ccccc2)nc2cc3c(cc12)OCCO3 | > 100 | > 100 | > 100 | – | – | – | –
– | – | COc1cc(/C=N/c2ccc3c(c2)OCCO3)cc(OC)c1OC | – | – | – | – | >100 | >100 | >100
– | – | O=C(O)c1cc(-c2ccc(O)cc2)nc2cc3c(cc12)OCCO3 | > 100 | > 100 | > 100 | – | – | – | –
> 50 | Active | COc1ccc(-c2cc(CO)c3cc4c(cc3n2)OCCO4)cc1O | 40 | 94.2 | 89.7 | Non-Toxic | – | – | –
– | – | C=CCNC1=C2C[C@@H](C)C[C@H](OC)[C@H](O)[C@@H](C)/C=C(\C)[C@H](OC(N)=O)[C@@H](OC)/C=C\C=C(/C)C(=O)NC(=CC1=O)C2=O [TANESPIMYCIN] | 0.192 | 0.286 | 0.282 | – | – | – | –
– | – | COc1cc(/C=N/c2ccc3c(c2)OCCO3)ccc1O | – | – | – | – | >100 | >100 | >100
– | – | COc1ccc(-c2cc(C(=O)O)c3cc4c(cc3n2)OCCO4)cc1 | > 100 | > 100 | > 100 | – | – | – | –
– | – | COc1ccc(-c2cc(C(=O)O)c3cc4c(cc3n2)OCCO4)cc1O | > 100 | > 100 | > 100 | – | – | – | –
– | – | COc1cc(-c2cc(C(=O)O)c3cc4c(cc3n2)OCCO4)ccc1O | > 100 | > 100 | > 100 | – | – | – | –
> 50 | Active | COc1cc(-c2cc(CO)c3cc4c(cc3n2)OCCO4)ccc1O | 25.7 | 87.8 | 86.8 | Non-Toxic | – | – | –
– | – | COc1ccc(-c2cc(C(=O)O)c3cc4c(cc3n2)OCCO4)cc1OC | > 100 | > 100 | > 100 | – | – | – | –
> 50 | Active | COc1ccc(-c2cc(CO)c3cc4c(cc3n2)OCCO4)cc1OC | 6.7 | 82.1 | 11.5 | Non-Toxic | – | – | –
– | – | Oc1ccc(/C=N/c2ccc3c(c2)OCCO3)cc1 | – | – | – | – | >100 | >100 | >100
– | – | CC(=O)Nc1ccc(-c2cc(C(=O)O)c3cc4c(cc3n2)OCCO4)cc1 | > 100 | > 100 | > 100 | – | – | – | –
> 50 | Active | COc1ccc(-c2cc(CO)c3cc4c(cc3n2)OCCO4)cc1 | 24 | > 100 | 21.4 | Non-Toxic | – | – | –

Reference: ChEMBL document CHEMBL3875225, “Design, synthesis and biological evaluation of 7-(aryl)-2,3-dihydro-[1,4]dioxino[2,3-g]quinoline derivatives as potential Hsp90 inhibitors and anticancer agents” (Bioorg Med Chem, 2017)
